pEC50, pKi: −log10 of the molar value.
Legend:
Adenosine receptor A3 [1] = biological target: T1, Adenosine receptor A3 (Homo sapiens, UniProt P0DMS8); assay: Displacement of [125I]AB-MECA from human cloned adenosine A3 receptor expressed in CHO cells; type: cell-based
T1 sequence (P0DMS8 whole entry): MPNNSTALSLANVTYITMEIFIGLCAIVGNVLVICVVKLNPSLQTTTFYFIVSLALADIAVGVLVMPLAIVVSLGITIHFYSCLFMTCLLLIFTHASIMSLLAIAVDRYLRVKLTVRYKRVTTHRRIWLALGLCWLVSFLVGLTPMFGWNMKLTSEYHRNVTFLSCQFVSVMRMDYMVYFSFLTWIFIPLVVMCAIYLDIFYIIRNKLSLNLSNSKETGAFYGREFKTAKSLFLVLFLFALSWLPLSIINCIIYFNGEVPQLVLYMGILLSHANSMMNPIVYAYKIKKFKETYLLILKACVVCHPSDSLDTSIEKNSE

[2] = biological target: T2, Adenosine receptor A1 (Homo sapiens) (UniProt P30542); assay: Displacement of [3H]DPCPX from human cloned adenosine A1 receptor expressed in CHO cells at 10 uM; type: cell-based
T2 sequence (whole entry): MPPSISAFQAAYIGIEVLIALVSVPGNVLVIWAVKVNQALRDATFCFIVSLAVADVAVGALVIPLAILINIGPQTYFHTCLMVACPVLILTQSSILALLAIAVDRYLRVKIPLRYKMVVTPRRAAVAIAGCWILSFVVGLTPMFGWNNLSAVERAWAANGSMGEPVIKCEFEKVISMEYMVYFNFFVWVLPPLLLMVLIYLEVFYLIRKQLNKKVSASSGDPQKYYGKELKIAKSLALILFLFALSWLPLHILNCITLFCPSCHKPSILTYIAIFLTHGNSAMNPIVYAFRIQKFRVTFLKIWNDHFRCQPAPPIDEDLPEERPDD
How it was run: (§1)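 CHO cell membranes stably expressing hA1 or hA2A; radioligands [3H]DPCPX (hA1, Kd 3 nM) and [3H]NECA (hA2A, Kd 30 nM). IC50 from five displacer concentrations in triplicate, nonlinear regression; Ki by Cheng–Prusoff; four separate assays. Single-point values as percent inhibition of specific binding at 10 μM.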

Adenosine receptor A2a [3] = biological target: T3, Adenosine receptor A2a (Homo sapiens, UniProt P29274); assay: Displacement of [3H]NECA from human cloned adenosine A2A receptor expressed in CHO cells; type: cell-based
T3 sequence (P29274 whole entry): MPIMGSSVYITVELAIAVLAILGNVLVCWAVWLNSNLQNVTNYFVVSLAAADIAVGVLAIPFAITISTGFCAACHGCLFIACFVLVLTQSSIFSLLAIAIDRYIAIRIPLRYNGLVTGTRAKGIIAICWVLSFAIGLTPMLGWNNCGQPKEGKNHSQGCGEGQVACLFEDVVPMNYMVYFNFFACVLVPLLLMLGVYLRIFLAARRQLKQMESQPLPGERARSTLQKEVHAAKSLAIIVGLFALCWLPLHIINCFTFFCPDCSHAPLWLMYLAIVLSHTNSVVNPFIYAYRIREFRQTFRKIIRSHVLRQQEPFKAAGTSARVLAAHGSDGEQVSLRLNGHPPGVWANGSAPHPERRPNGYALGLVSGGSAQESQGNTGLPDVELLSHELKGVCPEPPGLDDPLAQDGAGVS

Adenosine receptor A1 [4] = biological target: T4, Adenosine receptor A1 (Bos taurus, UniProt P28190); assay: Displacement of [3H]DPCPX from bovine brain cortical membrane adenosine A1 receptor
T4 sequence (P28190 whole entry): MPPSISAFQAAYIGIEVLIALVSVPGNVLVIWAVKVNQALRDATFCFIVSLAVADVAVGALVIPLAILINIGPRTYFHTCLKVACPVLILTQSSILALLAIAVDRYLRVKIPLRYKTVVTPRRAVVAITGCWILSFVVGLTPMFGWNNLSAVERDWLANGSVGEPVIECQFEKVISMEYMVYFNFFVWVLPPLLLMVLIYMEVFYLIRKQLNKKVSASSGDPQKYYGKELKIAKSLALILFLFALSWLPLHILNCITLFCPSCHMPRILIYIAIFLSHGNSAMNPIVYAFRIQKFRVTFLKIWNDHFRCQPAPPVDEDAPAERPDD

[5] = Displacement of [3H]CGS 21680 from bovine striatal membrane adenosine A2A receptor; design: species or system Bos taurus
Adenosine receptor A1 [6] = biological target: T5, Adenosine receptor A1 (Homo sapiens, UniProt P30542); assay: Displacement of [3H]DPCPX from human cloned adenosine A1 receptor expressed in CHO cells; type: cell-based
T5 sequence (P30542 whole entry): T2 sequence (whole entry)

[7] = biological target: T6, Adenosine receptor A1 (Bos taurus) (UniProt P28190); assay: Displacement of [3H]DPCPX from bovine brain cortical membrane adenosine A1 receptor at 20 uM
T6 sequence (whole entry): T4 sequence (P28190 whole entry)
How it was run: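 Bovine cerebral cortical membranes; [3H]DPCPX displacement (Kd 0.3 nM). IC50 from five displacer concentrations in triplicate; Ki by Cheng–Prusoff, mean of four assays.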

Bos taurus = species on record: Bos taurus; assay: Displacement of [3H]CGS 21680 from bovine striatal membrane adenosine A2A receptor at 20 uM
How it was run: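 IC50 from five concentrations in triplicate, nonlinear regression; Ki via Cheng–Prusoff from four assays. Single-point values as percent inhibition at 20 μM.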

Adenosine receptor A2a [8] = biological target: T3, Adenosine receptor A2a; assay: Displacement of [3H]NECA from human cloned adenosine A2A receptor expressed in CHO cells at 10 uM; type: cell-based; how it was run: as §1
Adenosine receptor A3 [9] = biological target: T1, Adenosine receptor A3; assay: Antagonist activity at human adenosine A3 receptor expressed in CHO cells assessed as blockade of NECA-mediated inhibition of forskolin-stimulated cAMP accumulation; type: functional, cell-based
How it was run: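 CHO cells stably expressing hA3, plated 48 h, preincubated 15 min at 37 °C with Ro 20-1724 (20 μM) and adenosine deaminase (1 U/mL). Compound (1 nM–10 μM; DMSO stock diluted in water) added 15 min before 100 nM NECA, with 1 μM forskolin stimulation. Lysis in 0.4 N HCl; cAMP by competitive protein binding with [3H]cAMP. EC50 by sigmoid nonlinear regression; three experiments.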

Adenosine receptor A1 [10] = biological target: T7, Adenosine receptor A1 (Rattus norvegicus, UniProt P25099); assay: Displacement of [3H]DPCPX from adenosine A1 receptor in Wistar rat brain membrane; type: cell membranes
T7 sequence (P25099 whole entry): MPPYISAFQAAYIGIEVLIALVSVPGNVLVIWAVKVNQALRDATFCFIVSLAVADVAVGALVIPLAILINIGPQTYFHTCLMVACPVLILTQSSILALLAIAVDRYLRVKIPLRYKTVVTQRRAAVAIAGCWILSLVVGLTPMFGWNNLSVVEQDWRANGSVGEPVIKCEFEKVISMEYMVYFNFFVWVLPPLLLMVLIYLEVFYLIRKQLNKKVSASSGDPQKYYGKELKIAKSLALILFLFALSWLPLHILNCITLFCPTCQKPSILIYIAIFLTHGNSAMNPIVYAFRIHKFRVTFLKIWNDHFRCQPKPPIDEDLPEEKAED
How it was run: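 Nonspecific binding defined with 20 μM R-PIA. Filtration on GF/C filters. IC50 by nonlinear regression over five displacer concentrations in triplicate; Ki via Cheng–Prusoff.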

[11] = biological target: Adenosine receptor A2a (Rattus norvegicus) (UniProt P30543); assay: Displacement of [3H]CGS21680 adenosine A2A receptor in Wistar rat brain membrane at 10 uM; type: cell membranes
Adenosine receptor A2a (Rattus norvegicus), sequence (P30543 whole entry): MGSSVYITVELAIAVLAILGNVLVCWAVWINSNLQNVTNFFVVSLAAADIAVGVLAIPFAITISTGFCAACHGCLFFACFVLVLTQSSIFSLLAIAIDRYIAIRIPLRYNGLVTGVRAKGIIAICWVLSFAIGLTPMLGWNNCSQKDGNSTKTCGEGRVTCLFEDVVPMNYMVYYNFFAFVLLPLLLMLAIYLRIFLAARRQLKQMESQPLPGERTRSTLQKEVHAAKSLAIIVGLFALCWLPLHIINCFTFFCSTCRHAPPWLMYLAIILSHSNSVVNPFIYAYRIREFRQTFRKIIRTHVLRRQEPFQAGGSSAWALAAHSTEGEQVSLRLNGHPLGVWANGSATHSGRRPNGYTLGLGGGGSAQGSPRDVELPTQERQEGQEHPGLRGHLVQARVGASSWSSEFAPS

[12] = biological target: T8, Adenosine receptor A3 (Rattus norvegicus) (UniProt P28647); assay: Displacement of [125I]AB-MECA from Wistar rat adenosine A3 receptor expressed in HEK293/EBNA cells by gamma-scintillation spectrometry at 1 uM; type: cell-based
T8 sequence (whole entry): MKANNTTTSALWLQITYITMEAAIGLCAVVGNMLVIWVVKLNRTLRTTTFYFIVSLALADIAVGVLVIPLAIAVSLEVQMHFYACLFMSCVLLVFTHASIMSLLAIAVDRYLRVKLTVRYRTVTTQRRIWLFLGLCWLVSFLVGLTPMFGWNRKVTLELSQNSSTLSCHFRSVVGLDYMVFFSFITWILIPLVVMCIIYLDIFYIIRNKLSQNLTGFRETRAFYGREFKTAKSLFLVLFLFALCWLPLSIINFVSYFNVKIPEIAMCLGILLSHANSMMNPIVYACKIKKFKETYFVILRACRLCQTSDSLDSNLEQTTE

Hippocampus [13] = assay: Neuroprotective effect against 7-mins oxygen-glucose deprivation triggered neuronal injury in Wistar rat hippocampal CA1 region assessed as recovery of field excitatory post synaptic potential at 10 nM relative to control; type: functional
How it was run: (§2)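 Rat hippocampal slices; CA1 stratum radiatum stimulated (80 μs, 0.066 Hz) with fEPSP at 40–50% of maximum, amplitude expressed as percent of 5 min pre-OGD baseline. OGD: glucose-free aCSF gassed 95% N2/5% CO2 for 7 or 30 min, then reperfusion with oxygenated glucose aCSF. Compound 10 nM (DMSO stock diluted in aCSF) applied 15 min before, during and 5 min after OGD. Anoxic depolarization recorded as negative dc shift, latency from OGD onset; unpaired two-tailed t test.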

Hippocampus [14] = assay: Neuroprotective effect against 30-mins oxygen-glucose deprivation triggered neuronal injury in Wistar rat hippocampus CA1 region assessed as delay in anoxic depolarization latency at 10 nM relative to control; type: functional; how it was run: as §2

Row | pKi (Adenosine receptor A3 [1]) | Activity [2] | pKi (Adenosine receptor A2a [3]) | pKi (Adenosine receptor A1 [4]) | pKi [5] | pKi (Adenosine receptor A1 [6]) | Activity [7] | Activity (Bos taurus) | Activity (Adenosine receptor A2a [8]) | pEC50 (Adenosine receptor A3 [9]) | pKi (Adenosine receptor A1 [10]) | Activity [11] | Activity [12] | SMILES | Activity (Hippocampus [13]) | Activity (Hippocampus [14])
1 | 7.93 | 37% | 6.68 | 8.15 | 6.38 | – | – | – | – | – | – | – | – | O=C(Cc1ccccc1)Nc1nc2ncccc2n2c(=O)n(-c3ccccc3)nc12 | – | –
2 | 7.15 | 8% | 5.65 | 6.82 | 5.15 | – | – | – | – | – | – | – | – | O=C(Nc1nc2ncccc2n2c(=O)n(-c3ccccc3)nc12)c1ccccc1 | – | –
3 | 7.81 | 37% | 6.68 | 9.42 | 6.70 | – | – | – | – | – | – | – | – | O=c1n(-c2ccccc2)nc2c(NC3CCCCC3)nc3ncccc3n12 | – | –
4 | 8.48 | – | – | – | – | 6.94 | 26% | 0% | – | – | – | – | – | COc1ccc(-n2nc3c(=O)[nH]c4ncccc4n3c2=O)cc1 | – | –
5 | 7.39 | 48% | – | – | – | – | 56% | 19% | 29% | – | – | – | – | COc1ccc(-n2nc3c(NC(C)=O)nc4ncccc4n3c2=O)cc1 | – | –
6 | 8.11 | 0% | – | – | – | – | 17% | 0% | 0% | – | – | – | – | COc1ccc(-n2nc3c(N(C(=O)c4ccccc4)C(=O)c4ccccc4)nc4ncccc4n3c2=O)cc1 | – | –
7 | 8.34 | 38% | – | 6.45 | – | – | – | 7% | 27% | 7.44 | 6.23 | 34% | 0% | COc1ccc(-n2nc3c(NC(=O)c4ccccc4)nc4ncccc4n3c2=O)cc1 | 77.6% | 8.9
8 | 8.08 | 36% | 6.68 | 9.33 | 6.29 | – | – | – | – | – | – | – | – | O=c1n(-c2ccccc2)nc2c(NC3CCCC3)nc3ncccc3n12 | – | –
